Measured values: PubChem BioAssay
The source made the active and inactive calls.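 The calls were made as follows, unless noted: active = visually confirmed hit in the image check and inhibition above 20%; inconclusive = visually confirmed hit but inhibition not above 20%; inactive = no visual hit in the image check.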

Tests used:
[1] = inhibitors of TNFa-induced NFkB p65 translocation, primary screen, imaging, HUVEC, MLSMR starter and 10KST1 sets (AID 438;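 active = inhibition above 20% together with a positive visual image hit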;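 also: compound added about 3h40 before a 20 min TNFalpha stimulation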;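 as to inhibition: signal is the nuclear over cytoplasmic p65 intensity ratio per well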); settings: HUVEC TNFa-induced p65 nuclear translocation; cell count: measured here: nuclei count (cytotoxicity indicator), at 2.08 µM; inhibition: at 2 µM, stronger effect = higher value, 0% TNFa-plus-vehicle, 100% no-TNFa wells
[2] = inhibitors of mutant huntingtin aggregation, primary screen, imaging, exon1htt(103Q)mCFP cells, high-content imaging (AID 483;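 active = visual image review flags a hit and inhibition of aggregation exceeds 20%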;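 also: compound exposure lasted 3 days before fixation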;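 as to nuclei count: percent of the per-plate median nuclei count of sample wells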); settings: exon1htt(103Q)mCFP cell line, aggregate imaging, at 2 µM; inhibition of aggregation: stronger effect = higher value; nuclei count: measured here: cell count, toxicity
[3] = inhibitors of E-selectin induction by TNFa, primary screen, imaging, HUVEC, immunofluorescence, MLSMR starter and 10KST1 sets (AID 487); settings: HUVEC TNFalpha-induced E-selectin immunofluorescence imaging, at 2 µM; inhibition: stronger effect = higher value; nuclei count: measured here: cell number, toxicity;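 as to inhibition: signal is fraction of cell area covered by stained E-selectin grains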;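 as to nuclei count: 100% = median nuclei count of all wells on the same plate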
[4] = biological target: Voltage-gated potassium channel subunit beta-2 (Rattus norvegicus) (UniProt P62483); test: KvBeta enzyme negative modulators, primary screen, biochemical, NADPH fluorescence (AID 622;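 active = fluorescence slope higher than the sample average by over 3 SD, cut at about -0.22 in these data, passing the limit was not always enough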;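 also: slope of raw intensity against log time taken from 70 to 1610 s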); settings: recombinant KvBeta, 4-cyanobenzaldehyde reduction, at 10 µM, stronger effect = higher value
[5] = biological target: Voltage-gated potassium channel subunit beta-2 (Rattus norvegicus) (UniProt P62483); test: KvBeta positive modulators, primary screen, biochemical, NADPH fluorescence (AID 623;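 active = NADPH fluorescence slope more negative than the mean of all samples by about 3 SD, 99.7% confidence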;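 also: fluorescence intensity change per second fitted from 20 to 320 s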); settings: Recombinant KvBeta, NADPH fluorescence decrease slope, 10 min; at 10 µM; stronger effect = lower value
[6] = biological target: Muscarinic acetylcholine receptor M4 (Homo sapiens) (UniProt P08173); test: compounds altering M4/GIRK thallium flux, either direction, primary screen, M4 allosteric agonist project, cell-based, HEK293 M4/GIRK, BTC-AM (AID 625;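 active = fluorescence slope after compound addition differing from the mean of all tested samples at 99.7% confidence, mostly higher but some lower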;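 also: thallium influx through GIRK channels coupled to M4 in HEK293 cells with BTC-AM dye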); settings: at 10 µM, actives lie on both sides
Method in brief: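 Material: HEK293 cells with M4 receptor and GIRK channels; Times: cells overnight at 37 °C, BTC-AM loading 1 h, reads 2 min total; Technique: kinetic BTC-AM fluorescence sampled at 1 Hz, 10 s pre-addition baseline; Read-out basis: slope over 15–24 s of trace normalized to starting intensity; Controls: carbachol positive, DMSO negative.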

[7] = inhibitors of Sendai virus-induced IRF3 signaling, primary screen, TLR/RLR signaling modifier project, cell-based, Sendai virus stimulus, luciferase, 10K MLSCN set (AID 602276;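 active = inhibition at or above 50% at 10 µM; inactive = inhibition below 50%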;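 also: firefly luciferase from ISG56 promoter only with Renilla not read in this screen; 0% = Sendai virus plus DMSO and 100% = medium plus DMSO without virus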); settings: HEK293 RL24 IRF3 luciferase reporter, at 10 µM, stronger effect = higher value
[8] = inhibitors of poly I:C-induced TLR3 signaling, primary screen, cell-based, poly I:C stimulus, luciferase, 10K MLSCN set (AID 602277;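 active = inhibition of the reporter signal at or above 50%; inactive = inhibition below 50%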); settings: HEK293-TLR3 RL24 IRF3 luciferase reporter, at 10 µM, stronger effect = higher value

Chain of Muscarinic acetylcholine receptor M4 (Homo sapiens) (P08173 whole entry, looked up): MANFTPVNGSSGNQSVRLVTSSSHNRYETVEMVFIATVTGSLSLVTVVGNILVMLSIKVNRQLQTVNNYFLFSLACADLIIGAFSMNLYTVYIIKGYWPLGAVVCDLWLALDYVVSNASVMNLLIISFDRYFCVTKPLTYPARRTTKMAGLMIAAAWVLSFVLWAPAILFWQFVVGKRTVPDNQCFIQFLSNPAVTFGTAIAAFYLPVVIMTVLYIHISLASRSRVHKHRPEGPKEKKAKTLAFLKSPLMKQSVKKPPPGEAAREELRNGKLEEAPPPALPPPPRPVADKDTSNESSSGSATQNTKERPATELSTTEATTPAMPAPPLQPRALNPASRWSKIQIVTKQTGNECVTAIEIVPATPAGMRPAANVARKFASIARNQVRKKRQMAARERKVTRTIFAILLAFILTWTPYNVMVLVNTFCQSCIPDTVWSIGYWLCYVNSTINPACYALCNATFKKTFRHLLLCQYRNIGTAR
Chain of Voltage-gated potassium channel subunit beta-2 (Rattus norvegicus) (P62483 whole entry, looked up): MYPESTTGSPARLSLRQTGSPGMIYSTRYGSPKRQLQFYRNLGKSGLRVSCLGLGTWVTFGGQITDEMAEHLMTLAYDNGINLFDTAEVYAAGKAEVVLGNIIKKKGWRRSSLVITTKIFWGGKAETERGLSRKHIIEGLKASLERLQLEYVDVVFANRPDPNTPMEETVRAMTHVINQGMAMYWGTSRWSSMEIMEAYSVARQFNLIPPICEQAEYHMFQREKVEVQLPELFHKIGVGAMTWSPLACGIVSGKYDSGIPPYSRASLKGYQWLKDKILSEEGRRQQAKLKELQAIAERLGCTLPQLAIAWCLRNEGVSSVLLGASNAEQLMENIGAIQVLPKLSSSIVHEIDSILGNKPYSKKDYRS

CC1=C(C#N)C(c2ccc3ncccc3c2)C(C#N)=C(C)N1
cell count [1]: 641 | inhibition [1]: 1.7% (inactive) | inhibition of aggregation [2]: -43.5% (inactive) | nuclei count [2]: 130% | inhibition [3]: -66.3% (inactive) | nuclei count [3]: 110% | fluorescence slope [4]: -0.44 (inactive) | NADPH fluorescence slope [5]: 1.3e-05 (inactive) | fluorescence slope [6]: 0.0045 (inactive) | inhibition [7]: 5.74% (inactive) | inhibition [8]: 5.72% (inactive)

CC(C)CC(=O)CN1C(=O)C2(OCCO2)c2ccccc21
cell count [1]: 490 | inhibition [1]: -2.4% (inactive) | inhibition of aggregation [2]: 22.6% (inactive) | nuclei count [2]: 100% | inhibition [3]: 6.8% (inactive) | nuclei count [3]: 94.9% | fluorescence slope [4]: -0.231 (inactive) | NADPH fluorescence slope [5]: -1.2e-05 (inactive) | fluorescence slope [6]: 0.00852 (inactive) | inhibition [7]: 17.6% (inactive) | inhibition [8]: -9.91% (inactive)

COc1ccc(OC(C)C(=O)N2CCN(c3ccccn3)CC2)cc1 (centres undefined)
cell count [1]: 395 | inhibition [1]: 7.5% (inactive) | inhibition of aggregation [2]: 3% (inactive) | nuclei count [2]: 103% | inhibition [3]: -90.1% (inactive) | nuclei count [3]: 115% | fluorescence slope [4]: -0.447 (inactive) | NADPH fluorescence slope [5]: -3.5e-05 (inactive) | fluorescence slope [6]: 0.0048 (inactive) | inhibition [7]: 21.5% (inactive) | inhibition [8]: 18% (inactive)

CSc1nc(N2CCOCC2)c2c(c1C#N)CCCCC2
cell count [1]: 690 | inhibition [1]: -11.9% (inactive) | inhibition of aggregation [2]: -18.9% (inactive) | nuclei count [2]: 117% | inhibition [3]: -4.6% (inactive) | nuclei count [3]: 111% | fluorescence slope [4]: -0.579 (inactive) | NADPH fluorescence slope [5]: 2.1e-05 (inactive) | fluorescence slope [6]: 0.00519 (inactive) | inhibition [7]: 23% (inactive) | inhibition [8]: 27.5% (inactive)

CCn1c(=N)n(CC(O)COc2cccc(C)c2)c2ccccc21 (centres undefined)
cell count [1]: 289 | inhibition [1]: -4.7% (inactive) | inhibition of aggregation [2]: -15.2% (inactive) | nuclei count [2]: 94.9% | inhibition [3]: -9.5% (inactive) | nuclei count [3]: 112% | fluorescence slope [4]: -0.517 (inactive) | NADPH fluorescence slope [5]: 4.3e-05 (inactive) | fluorescence slope [6]: 0.00395 (inactive) | inhibition [7]: -0.649% (inactive) | inhibition [8]: -11.2% (inactive)

O=C(CN1C(=O)c2ccccc2C1=O)NCC1COc2ccccc2O1 (centres undefined)
cell count [1]: 403 | inhibition [1]: -0.8% (inactive) | inhibition of aggregation [2]: 12.6% (inactive) | nuclei count [2]: 101% | inhibition [3]: 50.3% (inactive) | nuclei count [3]: 75.3% | fluorescence slope [4]: -0.477 (inactive) | NADPH fluorescence slope [5]: 9.2e-05 (inactive) | fluorescence slope [6]: 0.00703 (inactive) | inhibition [7]: -12.5% (inactive) | inhibition [8]: -10.2% (inactive)

CN(CC(=O)Nc1ccncc1)S(=O)(=O)c1ccccc1
cell count [1]: 351 | inhibition [1]: 4.9% (inactive) | inhibition of aggregation [2]: 11.1% (inactive) | nuclei count [2]: 108% | inhibition [3]: -141% (inactive) | nuclei count [3]: 148% | fluorescence slope [4]: -0.432 (inactive) | NADPH fluorescence slope [5]: -7.6e-05 (inactive) | fluorescence slope [6]: 0.00615 (inactive) | inhibition [7]: 14.3% (inactive) | inhibition [8]: 2.23% (inactive)

CC1CCN(C(=S)c2ccccc2O)CC1
cell count [1]: 713 | inhibition [1]: -2.9% (inactive) | inhibition of aggregation [2]: 7.3% (inactive) | nuclei count [2]: 98.7% | inhibition [3]: -144% (inactive) | nuclei count [3]: 121% | fluorescence slope [4]: -0.536 (inactive) | NADPH fluorescence slope [5]: -5.2e-05 (inactive) | fluorescence slope [6]: 0.0045 (inactive) | inhibition [7]: 24.9% (inactive) | inhibition [8]: 34.5% (inactive)

O=C(O)C1CC(=O)N(c2ccc(Br)cc2)C1 (centres undefined)
cell count [1]: 375 | inhibition [1]: 0.4% (inactive) | inhibition of aggregation [2]: -10.6% (inactive) | nuclei count [2]: 107% | inhibition [3]: -49.6% (inactive) | nuclei count [3]: 117% | fluorescence slope [4]: -0.506 (inactive) | NADPH fluorescence slope [5]: -0.000215 (inactive) | fluorescence slope [6]: 0.00384 (inactive) | inhibition [7]: 2.88% (inactive) | inhibition [8]: 10% (inactive)

Cc1ccc(NC(=O)C2CCCNC2=O)nc1 (centres undefined)
cell count [1]: 265 | inhibition [1]: -2.2% (inactive) | inhibition of aggregation [2]: 5.8% (inactive) | nuclei count [2]: 86.6% | inhibition [3]: -48.5% (inactive) | nuclei count [3]: 82.2% | fluorescence slope [4]: -0.448 (inactive) | NADPH fluorescence slope [5]: -4.9e-05 (inactive) | fluorescence slope [6]: 0.00534 (inactive) | inhibition [7]: 2.07% (inactive) | inhibition [8]: -1.11% (inactive)

COc1ccc(CCNC(=O)c2nc3ncccn3n2)cc1OC
cell count [1]: 643 | inhibition [1]: -2.3% (inactive) | inhibition of aggregation [2]: 13.7% (inactive) | nuclei count [2]: 82.2% | inhibition [3]: -12.1% (inactive) | nuclei count [3]: 100% | fluorescence slope [4]: -0.447 (inactive) | NADPH fluorescence slope [5]: -4.3e-05 (inactive) | fluorescence slope [6]: 0.00528 (inactive) | inhibition [7]: 18.2% (inactive) | inhibition [8]: 18.1% (inactive)

CC(C)Oc1cccc(-c2cc(C(=O)N3CCN(S(C)(=O)=O)CC3)c3ccccc3n2)c1
cell count [1]: 638 | inhibition [1]: 11.6% (inactive) | inhibition of aggregation [2]: 11.2% (inactive) | nuclei count [2]: 108% | inhibition [3]: -49% (inactive) | nuclei count [3]: 95% | fluorescence slope [4]: -0.454 (inactive) | NADPH fluorescence slope [5]: 2e-05 (inactive) | fluorescence slope [6]: 0.00711 (inactive) | inhibition [7]: -23% (inactive) | inhibition [8]: -35.2% (inactive)

CCCc1ccc(C(C)NC(=O)c2cnccn2)cc1 (centres undefined)
cell count [1]: 375 | inhibition [1]: 0.4% (inactive) | inhibition of aggregation [2]: -9.4% (inactive) | nuclei count [2]: 107% | inhibition [3]: 32.8% (inactive) | nuclei count [3]: 106% | fluorescence slope [4]: -0.484 (inactive) | NADPH fluorescence slope [5]: -1.5e-05 (inactive) | fluorescence slope [6]: 0.00486 (inactive) | inhibition [7]: 15.6% (inactive) | inhibition [8]: -1.82% (inactive)

CC(Oc1ccc(Cl)cc1Cl)c1nc(-c2ccc(NC(=O)c3cccnc3)cc2)no1 (centres undefined)
cell count [1]: 413 | inhibition [1]: 6.5% (inactive) | inhibition of aggregation [2]: -6.9% (inactive) | nuclei count [2]: 89.5% | inhibition [3]: -60.6% (inactive) | nuclei count [3]: 112% | fluorescence slope [4]: -0.641 (inactive) | NADPH fluorescence slope [5]: 4.9e-05 (inactive) | fluorescence slope [6]: 0.00494 (inactive) | inhibition [7]: 1.84% (inactive) | inhibition [8]: -74.3% (inactive)
